Laboratory results: ChEMBL document CHEMBL1152131, “Tetrahydro-4-quinolinamines identified as novel P2Y(1) receptor antagonists” (Bioorg Med Chem Lett, 2008)

How the values were obtained:
P2Y purinoceptor 1 [1] = biological target: T1, P2Y purinoceptor 1 (Homo sapiens, UniProt P47900); test: Displacement of [33P]2-Mes-ADP from human recombinant P2Y1 receptor expressed in human U20S cells; assay type: cell-based, U2OS
Method in brief: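 Membranes from BacMam-transduced U2OS cells expressing human P2Y1, [33P]-2-MeS-ADP radioligand, 0.5 mg WGA-SPA beads. Buffer: 15 mM Hepes, 145 mM NaCl, 0.1 mM MgCl2, 5 mM EDTA, 5 mM KCl. Test compound at various concentrations or DMSO vehicle. Incubated 1 h at room temperature to completion, centrifuged at 2000g, then counted.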

P2Y purinoceptor 1 [2] = biological target: T1, P2Y purinoceptor 1; test: Antagonist activity at human P2Y1 receptor in HEK293 cells assessed as intracellular calcium level by FLIPR; assay type: functional, cell-based
Platelet = test: Inhibition of ADP-induced human platelet aggregation; assay type: functional, cell-based
Method in brief: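 Washed human platelets preincubated with compound for 5 min, then challenged with 10 µM ADP; aggregation followed by light transmittance aggregometry; IC50 reported.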

T1 sequence (P47900 whole entry): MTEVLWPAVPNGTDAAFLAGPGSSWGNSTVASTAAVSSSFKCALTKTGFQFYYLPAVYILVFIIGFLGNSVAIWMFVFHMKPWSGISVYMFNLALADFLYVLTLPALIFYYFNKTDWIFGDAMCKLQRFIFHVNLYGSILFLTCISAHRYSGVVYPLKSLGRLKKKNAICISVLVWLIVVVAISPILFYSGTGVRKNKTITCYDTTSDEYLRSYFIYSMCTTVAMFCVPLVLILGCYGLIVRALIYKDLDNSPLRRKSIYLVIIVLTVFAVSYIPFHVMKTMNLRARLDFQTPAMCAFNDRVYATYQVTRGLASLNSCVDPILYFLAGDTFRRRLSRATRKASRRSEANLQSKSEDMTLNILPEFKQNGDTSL

| SMILES | Ki (P2Y purinoceptor 1 [1]) | IC50 (P2Y purinoceptor 1 [2]) | also measured |
| --- | --- | --- | --- |
| CC[C@@H]1[C@@H](C)[C@H](Nc2ccccc2)c2ccccc2N1C(=O)Nc1ccc(Cl)cc1 | 300 nM | 2000 nM | – |
| CC[C@@H]1[C@@H](C)[C@H](Nc2ccccc2)c2ccccc2N1C(=O)c1ccc(Br)cc1 | 100 nM | 800 nM | – |
| CC[C@@H]1[C@@H](C)[C@H](Nc2ccccc2)c2ccccc2N1C(=O)c1ccccc1 | – | 25000 nM | – |
| CC[C@@H]1[C@@H](C)[C@H](Nc2ccccc2)c2ccccc2N1C(=O)Nc1cc(Cl)cc(Cl)c1 (stereo in doubt; 16) | – | – | Ki (P2Y purinoceptor 1 [1]; u2os): 70 nM; IC50 (P2Y purinoceptor 1 [2]; hek293): 600 nM; IC50 (Platelet): 504 nM |
| CC[C@@H]1[C@@H](C)[C@H](Nc2ccccc2)c2ccccc2N1C(=O)Nc1cccc(Cl)c1 | 300 nM | 1000 nM | – |
| CC[C@@H]1[C@@H](C)[C@H](Nc2ccccc2)c2ccccc2N1C(=O)Nc1ccccc1Cl | – | > 25000 nM | – |
| CC[C@@H]1[C@@H](C)[C@H](Nc2ccccc2)c2ccccc2N1C(=O)Nc1ccccc1 | 400 nM | 1600 nM | – |
| CC[C@@H]1[C@@H](C)[C@H](Nc2ccccc2)c2ccccc2N1C(=O)c1ccc(OC)cc1 | 400 nM | 800 nM | – |
| CC[C@@H]1[C@@H](C)[C@H](Nc2ccccc2)c2ccccc2N1C(=O)c1cccc(OC(F)(F)F)c1 | – | > 25000 nM | – |
| CC[C@@H]1C[C@@H](Nc2ccccc2)c2ccccc2N1C(=O)c1ccc(OC)cc1 | – | > 25000 nM | – |
| CC[C@@H]1[C@@H](C)[C@H](Nc2ccccc2)c2ccccc2N1C(=O)Nc1ccc(OC)cc1 | – | 6000 nM | – |

More lines, main results first:

| Ki (P2Y purinoceptor 1 [1]) | IC50 (P2Y purinoceptor 1 [2]) | SMILES | also measured |
| --- | --- | --- | --- |
| 800 nM | 3200 nM | CC[C@@H]1C[C@H](Nc2ccccc2)c2ccccc2N1C(=O)c1ccc(OC)cc1 | – |
| 200 nM | 800 nM | CC[C@@H]1[C@@H](C)[C@H](Nc2ccccc2)c2ccccc2N1C(=O)Nc1cc(OC)cc(OC)c1 | – |
| 400 nM | 1300 nM | CC[C@@H]1[C@@H](C)[C@H](Nc2ccccc2)c2ccccc2N1C(=O)c1ccc(Cl)cc1 | – |
| 100 nM | 1000 nM | CC[C@@H]1[C@@H](C)[C@H](Nc2ccccc2)c2ccccc2N1C(=O)Nc1cccc(Br)c1 | – |
| – | > 25000 nM | CC[C@@H]1[C@@H](C)[C@H](N(C)c2ccccc2)c2ccccc2N1C(=O)c1ccc(OC)cc1 | – |
| – | > 25000 nM | COc1ccc(C(=O)N2CC[C@H](Nc3ccccc3)c3ccccc32)cc1 | – |
| – | 10000 nM | COc1ccc(C(=O)N2C[C@@H](C)[C@H](Nc3ccccc3)c3ccccc32)cc1 | – |
| – | > 25000 nM | CC[C@H]1[C@H](C)[C@@H](Nc2ccccc2)c2ccccc2N1C(=O)Nc1cc(Cl)cc(Cl)c1 | – |
| 500 nM | 1600 nM | CC[C@@H]1[C@@H](C)[C@H](Nc2ccccc2)c2ccccc2N1C(=O)c1ccc([N+](=O)[O-])cc1 | – |
| 70 nM | 600 nM | CC[C@@H]1[C@@H](C)[C@H](Nc2ccccc2)c2ccccc2N1C(=O)Nc1cc(Cl)cc(Cl)c1 (stereo in doubt; 6i) | – |
| 100 nM | 1000 nM | CC[C@@H]1[C@@H](C)[C@H](Nc2ccccc2)c2ccccc2N1C(=O)c1ccc(OC(F)(F)F)cc1 | – |
| 500 nM | 1600 nM | CC[C@@H]1[C@@H](C)[C@H](Nc2ccccc2)c2ccccc2N1C(=O)Nc1cccc(OC)c1 | – |
